The series can be described thus: Toxicity liver stage against HepG2, at 10uM. Type of series: cell-based. Details: test concentration 10 uM, cell line HepG2-A16-CD81EGFP. Particulars: human, HepG2-A16-CD81EGFP cells; read-out: INHIBITION
The method, boiled down:
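Uninfected HepG2-A16-CD81EGFP cells, 3 × 10^3 per well, 1536-well, plated on prespotted compound at 10 μM final, parasite-free screening media added to match infected plates; puromycin 10 μM positive, DMSO 0.5% negative; run in parallel with 48 h PbLuc assay at 37 °C, 5% CO2; viability by CellTiter-Glo luminescence, normalized to controls.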
In the case of `CO[C@H]1COCCN(Cc2c[nH]c3ccccc23)C1`, the cytotoxicity at 10 µM worked out at 4.65%.
Turning to `O=C(NCCOCCO)c1cccnc1Oc1ccc(Cl)cc1`, the cytotoxicity at 10 µM was found to be 1.38%.
Turning to `CCC(=O)NCC(Cc1cccc(F)c1)n1cccc1` (stereo not drawn), the cytotoxicity at 10 µM was -0.765%.
For the molecule `CCCS(=O)(=O)N1CCC2(CCCC(=O)N2C)CC1`, the cytotoxicity at 10 µM stood at 3.29%.
Turning to `CN(Cc1ccco1)C1CCC12CCN(C(=O)c1ccncc1)CC2` (stereo not drawn), the cytotoxicity at 10 µM is 2.82%.
As to `CC(=O)N1CCC2(CCN(S(=O)(=O)c3ccccc3)CC2)C1`, the cytotoxicity at 10 µM is -2.83%.
Turning to `Cc1nc(COCC2CNCc3nccn3C2)cs1` (stereo not drawn), the cytotoxicity at 10 µM is 1.79%.
On to `CN1CC[C@]2(CN(C(=O)[C@H]3CCCO3)C[C@H]2c2ccccc2)C1=O`, for which the cytotoxicity at 10 µM worked out at 8.49%.
The same measure for `CN1C[C@@H]2COC[C@]2(C(=O)NCc2cccs2)C1`: 9.22%; for `O=C(c1ccc[nH]1)N1Cc2nccn2CC(COc2cccnc2)C1` (stereo not drawn): 18.1%; for `O=C(c1cccc(F)c1)N1CCc2ncc(Cn3cccn3)n2CC1`: 2.05%.
For the molecule `COc1ccc(C2SCC(=O)Nc3ccsc32)cc1OC` (stereo not drawn), the cytotoxicity at 10 µM is -0.898%.
With `CCOC(=O)N1CCN(c2nc(N3CCCC3)c3ccccc3n2)CC1` the figure was -5.31%.
`Cc1cc(SCC(N)=O)nc(-c2cccc(F)c2)n1`: the cytotoxicity at 10 µM was -1.9%.
As for `Cc1nn(C)c2c(=O)n(C(C)C)c(NCC3CCCO3)nc12` (stereo not drawn), the cytotoxicity at 10 µM was found to be 13.9%.
Take `Cc1oc2c(c1C(=O)N1CC[C@H](O)[C@]3(CCCO3)C1)CCCC2`: the cytotoxicity at 10 µM is 2.75%.
As for `COc1ccc(C(=O)N2CCOCC2c2[nH]ncc2C)cc1F` (stereo not drawn), the cytotoxicity at 10 µM is 2.21%.
The same measure for `Cc1cccc2nc(C(=O)N3CCCC[C@]4(C)NC(=O)CCC[C@H]34)cn12`: -1.85%; for `O=C(NCCO)C1CN(c2cncnc2)CCO1` (stereo not drawn): -29.9%; for `COc1cccc(CC(=O)N2CCCC2c2nc(C)c(F)c(O)n2)c1` (stereo not drawn): -21.6%.
On to `O=C(c1ccccn1)N1CCCC(c2ncncc2-c2ccncc2)C1` (stereo not drawn), for which the cytotoxicity at 10 µM is -0.0141%.
As to `Cn1ccc2ccnc(CC3CN(C(=O)c4cscn4)C3)c21`, the cytotoxicity at 10 µM is -28.6%.
For `Cc1ccnc(C2CCCN2C(=O)c2cnccn2)n1` (stereo not drawn), the cytotoxicity at 10 µM is -14.1%.
For `O=C(c1cc[nH]n1)N1CCc2c(nc(N3CCCCC3)[nH]c2=O)C1`, the cytotoxicity at 10 µM is 15.5%.
For `CN1CCCC(c2cccc(CCC(=O)NCc3ccccn3)n2)C1` (stereo not drawn), the cytotoxicity at 10 µM is -14%.
Consider `CCC(CO)NC(=O)Nc1cc(F)ccc1SCC(F)F` (stereo not drawn), for which the cytotoxicity at 10 µM came to 12.6%.
As for `CCn1nnnc1-c1cccc(NC(=O)CCOC(C)C)c1`, the cytotoxicity at 10 µM is -9.8%.
With `CCn1cc(CNCC(c2ccc(Cl)cc2)n2cccn2)cn1` (stereo not drawn) the figure was 6.67%; with `CC1(C)COCCN1C(=O)CCc1nc(-c2ccncc2)no1`, -6.61%.
On to `COC(=O)C1(NCc2nc(C)c(C)o2)CCC(C)CC1` (stereo not drawn), for which the cytotoxicity at 10 µM is -5.54%.
As for `CN1CCC(N(Cc2ccccc2)C(=O)c2ccn3ccnc3c2)CC1`, the cytotoxicity at 10 µM came out at 5.63%.
With `CC1COc2ccccc2N1C(=O)CCc1cscn1` (stereo not drawn) the figure was 1.88%; with `CN(Cc1cc2ccccc2o1)S(C)(=O)=O`, 1.66%.
As for `Cc1cc(C(=O)NC2CCN(c3nnc(C)c(C)c3C#N)CC2)no1`, the cytotoxicity at 10 µM was -2.12%.
For `CCOc1cccc2c1OCC(C(=O)NC(C)Cn1cccn1)=C2` (stereo not drawn), the cytotoxicity at 10 µM was -1.18%.
Consider `CC1CN(C(=O)C2(c3cccc(F)c3)CCOCC2)CCO1` (stereo not drawn), for which the cytotoxicity at 10 µM is 4.89%.
Regarding `CCn1cnnc1CNC(=O)N1CCOC(c2ccc(F)cc2)C1` (stereo not drawn), the cytotoxicity at 10 µM is 5.53%.
Consider `COc1ccc2c(c1)CCCN2C(=O)CN1CCOC(CN(C)C)C1` (stereo not drawn), for which the cytotoxicity at 10 µM is -2.93%.
`O=C(NCc1ccc(N2CC=CC2)cc1)Nc1nnc(C2CC2)s1`: the cytotoxicity at 10 µM is 7.25%.
As for `O=C(NCc1ccccn1)NCC(c1ccco1)N1CCCC1` (stereo not drawn), the cytotoxicity at 10 µM is -2.56%.
Regarding `COC(=O)NCC(=O)NCC(C)(C)c1cccc(C(F)(F)F)c1`, the cytotoxicity at 10 µM was -3.36%.
As for `Cc1ccc(OCC(=O)NCC(F)(F)F)nc1`, the cytotoxicity at 10 µM stood at 0.84%.
`CCc1nccn1C1CCCN(C(=O)c2cc(C3CC3)on2)C1` (stereo not drawn): the cytotoxicity at 10 µM was -6.96%.
Consider `O=C(CNC(=O)Nc1c(F)cc(F)cc1-c1ccccc1)NC1CC1`, for which the cytotoxicity at 10 µM is -13.5%.
Consider `N#Cc1nccnc1NC1CCN(c2ccccc2Br)C1` (stereo not drawn), for which the cytotoxicity at 10 µM was 3.92%.
With `CC(C)c1nnc2n1CC(CNCc1nnc(C(C)(C)C)o1)CC2` (stereo not drawn) the figure was -21.6%; with `Cc1nc2ccccc2n(Cc2nnnn2C2CC2)c1=O`, -10.3%; with `C1CCN(CCOC2CCNCC2)CC1`, 6.88%.
`O=C(NCCC(=O)N1CCCC1)c1cccnc1`: the cytotoxicity at 10 µM was 11%.
Take `CCC(C)(C)NC(=O)CSCc1ccc(S(=O)(=O)N(C)C)o1`: the cytotoxicity at 10 µM turned out to be 5.94%.
Take `Cc1ccc2c(c1)OCCCC2NCc1nccn1Cc1ccccc1` (stereo not drawn): the cytotoxicity at 10 µM was -9.4%.
In the case of `COc1ccc(C(NCc2cccc(O)c2)C2CC2)cc1` (stereo not drawn), the cytotoxicity at 10 µM was found to be 4.99%.
Turning to `CC(=O)N1CCCN(C(=O)NCCCNS(C)(=O)=O)CC1`, the cytotoxicity at 10 µM is -10.3%.
With `Cc1noc(COCC(=O)Nc2ncccc2Br)n1` the figure was 2.13%; with `Cc1ccc(CCC(=O)N(C)CCN2CCOCC2)c(C)c1`, -4.51%.
For `Cc1ccc(CC2CCCN2CC(=O)NCc2cccnc2)cc1` (stereo not drawn), the cytotoxicity at 10 µM is -3.83%.
In the case of `CS(=O)(=O)N1CCC2(CC1)CC(CC(=O)NCC1CC1)c1ccccc12` (stereo not drawn), the cytotoxicity at 10 µM was determined as 7.65%.
The same measure for `Cc1nc(O)cc(CCNC(=O)CN2CCCCCC2)n1`: 0.458%; for `Cc1cnc(C)c(N2CCC(C(=O)O)(n3ccc(C(C)(C)C)n3)CC2)n1`: 20.4%; for `CCCc1cc(C(=O)N(CC)Cc2ccncc2)[nH]n1`: -6.52%.
Turning to `CN(Cc1nc(C2CC2)no1)C(=O)CN1CC(c2ccccc2)CC1=O` (stereo not drawn), the cytotoxicity at 10 µM was determined as 2.11%.
With `CSc1ccccc1-n1ccnc1-c1cn(C2CCNCC2)nn1`, the cytotoxicity at 10 µM is -0.67%.
Turning to `COCc1ncn(Cc2nc(-c3ccc(OC)c(OC)c3)oc2C)n1`, the cytotoxicity at 10 µM is -4.77%.
In the case of `Cc1cccc(C(C(=O)NCc2cc(C)[nH]n2)N(C)C)c1` (stereo not drawn), the cytotoxicity at 10 µM was -3.07%.
With `O=C(O)c1cc(N2C[C@H](NC(=O)C3CCOCC3)[C@@H](C3CC3)C2)ccn1` the figure was -4.23%; with `COc1ccc2c(c1)CC(C(=O)N(C)Cc1noc3c1CCCC3)CO2` (stereo not drawn), -0.551%; with `Cc1nc[nH]c1C(=O)N1CCCC2(CN(C)C(=O)O2)C1` (stereo not drawn), 1.2%.
As to `COC(=O)Nc1ccc(CNc2cncc(-n3cccn3)n2)cc1`, the cytotoxicity at 10 µM is -5.78%.
Consider `CCc1c(C(=O)N2CCNC(=O)C2)cnn1C(C)(C)C`, for which the cytotoxicity at 10 µM is -20.3%.
Take `CC(O)CNCc1c(C(C)C)nn(C)c1N1CCOCC1` (stereo not drawn): the cytotoxicity at 10 µM is -3.48%.
On to `O=C(NCC1CCOC1)Nc1ccc(Oc2ccc(F)cc2)nc1` (stereo not drawn), for which the cytotoxicity at 10 µM was -13.7%.
For the molecule `CC(Nc1cccc(CN2CCOC2=O)c1)C(=O)NC(=O)NC(C)(C)C` (stereo not drawn), the cytotoxicity at 10 µM was -10.9%.
The same measure for `Cc1nc(C)n(CC2CCCCN2CCc2ccncc2)n1` (stereo not drawn): -6.3%.
With `CC(C)(C)c1cc(NC(=O)CN2CCC(N3CCNC3=O)CC2)on1`, the cytotoxicity at 10 µM is -2.05%.
With `Cc1cnn(CC2CCCN2C(=O)c2ccc(Cl)cc2F)c1` (stereo not drawn) the figure was -19%; with `CCn1ccnc1CN1CCCN(C(=O)Cc2ccc(C)cc2)CC1`, -7.29%; with `CCN(Cc1cccc(F)c1)Cc1nc2c(cnn2C)c(=O)[nH]1`, 3.71%.
Turning to `CC(=O)N(Cc1ncc(C)o1)C1CCN(Cc2ccon2)C1` (stereo not drawn), the cytotoxicity at 10 µM was -9.03%.
For the molecule `CCn1cnnc1C1CCN(C(=O)c2ccccc2OC)CC1`, the cytotoxicity at 10 µM was -8.62%.
Consider `Cn1ccnc1CN1CCCN(C(=O)c2ccc3c(c2)COC3)CC1`, for which the cytotoxicity at 10 µM is -10.9%.
`Cn1cc(C(=O)NC2CCN(Cc3ccn(C)c(=O)c3)CC2)cn1`: the cytotoxicity at 10 µM is -16.7%.
Take `CNc1nc(CNC(=O)Nc2cccc(F)c2C)cs1`: the cytotoxicity at 10 µM was -5.43%.
Turning to `Cc1cccc(-c2nc(CN3CCc4cnc(C)nc4C3)no2)c1`, the cytotoxicity at 10 µM is -8.42%.
With `O=C1CC2(CCCNC2)C(=O)N1Cc1ccc(Cl)cc1` (stereo not drawn) the figure was -1.57%; with `Cc1ccoc1C(=O)N1Cc2c(CN3CCCCC3)nn(C)c2C1`, -1.16%.
`CC(C)C(=O)N1CC[C@H]2N(C)CC[C@@]2(C(=O)N2CCCC2)CC1`: the cytotoxicity at 10 µM was 5.5%.
For `CC(=O)N1CC[C@H]2OCC[C@@]2(C(=O)NCCc2ccccn2)C1`, the cytotoxicity at 10 µM turned out to be 6%.
With `C[C@H]1CN(CC2CCOCC2)C[C@@]12CCN(Cc1cccnc1)C2=O` the figure was 1.73%; with `c1cncc(N2CCCC3(CCN(CC4CCCO4)CC3)C2)c1` (stereo not drawn), 5.15%.
The same measure for `c1cnc2c(c1)CN(C1CCOC1)CCN2CC1CC1` (stereo not drawn): 4.92%; for `c1ccc(CN2CCc3c(COCc4ccncc4)cncc3C2)nc1`: 6.53%.
In the case of `CN(C)C[C@]12COC[C@H]1CN(Cc1ccc3ccccc3n1)C2`, the cytotoxicity at 10 µM came out at 6.77%.
Take `O=C1[C@@H]2CN(C3CCOCC3)C[C@H]2CCN1CC1CC1`: the cytotoxicity at 10 µM was determined as 4.17%.
Regarding `O=C1[C@H]2CN(Cc3ccc(F)cc3)C[C@H]2CN1CCN1CCCC1`, the cytotoxicity at 10 µM was -13.2%.
As to `Cn1nc(Cn2ccnc2)c2c1CN(c1ncccn1)C2`, the cytotoxicity at 10 µM was 5.3%.
For the molecule `Cc1ccc2c(n1)N(C)CCN(Cc1ccco1)C2`, the cytotoxicity at 10 µM is -4.97%.
In the case of `COc1cccc(-n2cc3[nH]c(=O)[nH]n3c2=O)c1`, the cytotoxicity at 10 µM is -6.47%.
With `CC(C)(C)CC(=O)N1C[C@@H]2C[C@@H]1CN2`, the cytotoxicity at 10 µM turned out to be 6.59%.
